One compound from ChEMBL document CHEMBL1135739, “Radiolabeled amino acids for tumor imaging with PET: radiosynthesis and biological evaluation of 2-amino-3-[18F]fluoro-2-methylpropanoic acid and 3-[18F]fluoro-2-methyl-2-(methylamino)propanoic acid” (J Med Chem, 2002) can be followed below.

“And” between values parts separate entries of the source, which are not always exact repeats. Equal entries are not always repeated.

The species entered for data set [1] is Rattus norvegicus. Description: Radioactivity distribution in liver of normal fischer rat after injection of [18F]-fluoro-2-methyl-2-(methylamino)propanoic acid after 120 min. It is filed as ADME, organism-based. The settings on record: in vivo, 2 h. In short, it runs like this: (§1)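 Male Fischer 344 rats (200–250 g), fed ad libitum, anesthetized with intramuscular ketamine:xylazine (1:1, 0.1 mL/100 g). About 85 μCi tracer in 0.3 mL sterile water was given by tail-vein catheter. Groups of four were killed at 5, 30, 60 or 120 min. Tissues were weighed and gamma-counted against dose standards, decay-corrected, and expressed as %ID/g (mean ± standard error).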

Data set [2] is filed under the species Rattus norvegicus. Description: Radioactivity distribution in pancreas of normal fischer rat after injection of [18F]-fluoro-2-methyl-2-(methylamino)propanoic acid after 60 min. It counts as ADME, organism-based. The settings on record: in vivo, 1 h. In short, it runs like this:
as §1

The species named for data set [3] is Rattus norvegicus. The experiment in a line: Radioactivity distribution in kidney of normal fischer rat after injection of [18F]-fluoro-2-methyl-2-(methylamino)propanoic acid after 120 min. It is filed as ADME, organism-based. The settings on record: in vivo, 2 h. In short, it runs like this: (§2)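 Normal male Fischer 344 rats (200–250 g), anesthetized with i.m. ketamine:xylazine (1:1), got ~85 μCi of tracer in 0.3 mL sterile water i.v. via tail-vein catheter. Groups of four were killed at 5, 30, 60 or 120 min. Tissues were weighed and gamma-counted against dose standards, and counts were decay-corrected to %ID/g. Results are mean ± standard error (n = 4), compared by one-way ANOVA.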

The species entered for data set [4] is Rattus norvegicus. Description: Radioactivity distribution in brain of normal fischer rat after injection of [18F]-fluoro-2-methyl-2-(methylamino)propanoic acid after 60 min. It counts as ADME, organism-based. The following applies: in vivo, 1 h. The essentials:
as §2

The species entered for data set [5] is Rattus norvegicus. Description: Radioactivity distribution in testis of normal fischer rat after injection of [18F]-fluoro-2-methyl-2-(methylamino)propanoic acid after 5 min. It is filed as ADME, organism-based. The settings on record: in vivo. The essentials:
(§3)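 Male Fischer 344 rats (200–250 g), fed ad libitum, under intramuscular ketamine:xylazine anesthesia, got ~85 μCi radiotracer in 0.3 mL sterile water by tail-vein catheter. Groups of four were killed at 5, 30, 60 or 120 min. Dissected tissues were weighed and gamma-counted with dose standards. Counts were decay-corrected and given as %ID/g, mean ± standard error. Tissues were compared by one-way ANOVA.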

The species named for data set [6] is Rattus norvegicus. Description: Radioactivity distribution in kidney of normal fischer rat after injection of [18F]-fluoro-2-methyl-2-(methylamino)propanoic acid after 5 min. It counts as ADME, organism-based. The following applies: in vivo. The essentials: as §2
Data set [7] is filed under the species Rattus norvegicus. Description: Radioactivity distribution in liver of normal fischer rat after injection of [18F]-fluoro-2-methyl-2-(methylamino)propanoic acid after 30 min. It counts as ADME, organism-based. The following applies: in vivo, 0.5 h. The essentials: as §1
For data set [8], the species on record is Rattus norvegicus. The experiment in a line: Radioactivity distribution in lung of normal fischer rat after injection of [18F]-fluoro-2-methyl-2-(methylamino)propanoic acid after 30 min. The following applies: in vivo, 0.5 h. It is filed as ADME, organism-based. The essentials: as §1
Data set [9] is filed under the species Rattus norvegicus. The experiment in a line: Radioactivity distribution in muscle of normal fischer rat after injection of [18F]-fluoro-2-methyl-2-(methylamino)propanoic acid after 60 min. It is filed as ADME, organism-based, Muscle tissue. The settings on record: in vivo, 1 h. The essentials:
as §1

The species entered for data set [10] is Rattus norvegicus. Description: Radioactivity distribution in heart of normal fischer rat after injection of [18F]-fluoro-2-methyl-2-(methylamino)propanoic acid after 60 min. It counts as ADME, organism-based. The following applies: in vivo, 1 h. The essentials: as §2
For data set [11], the species on record is Rattus norvegicus. The experiment in a line: Radioactivity distribution in spleen of normal fischer rat after injection of [18F]-fluoro-2-methyl-2-(methylamino)propanoic acid after 30 min. It counts as ADME, organism-based. The following applies: in vivo, 0.5 h. In short, it runs like this: as §3
For data set [12], the species on record is Rattus norvegicus. The experiment in a line: Radioactivity distribution in lung of normal fischer rat after injection of [18F]-fluoro-2-methyl-2-(methylamino)propanoic acid after 5 min. It is filed as ADME, organism-based. The following applies: in vivo. The essentials: as §1
Data set [13] is filed under the species Rattus norvegicus. The experiment in a line: Radioactivity distribution in pancreas of normal fischer rat after injection of [18F]-fluoro-2-methyl-2-(methylamino)propanoic acid after 120 min. It is filed as ADME, organism-based. The following applies: in vivo, 2 h. In short, it runs like this:
as §1

The species entered for data set [14] is Rattus norvegicus. The experiment in a line: Radioactivity distribution in blood of normal fischer rat after injection of [18F]-fluoro-2-methyl-2-(methylamino)propanoic acid after 30 min. It is filed as ADME, organism-based. The settings on record: in vivo, 0.5 h. The essentials:
as §2

The species named for data set [15] is Rattus norvegicus. The experiment in a line: Radioactivity distribution in blood of normal fischer rat after injection of [18F]-fluoro-2-methyl-2-(methylamino)propanoic acid after 5 min. The following applies: in vivo. It is filed as ADME, organism-based. The essentials: as §2
The species named for data set [16] is Rattus norvegicus. Description: Radioactivity distribution in bone of normal fischer rat after injection of [18F]-fluoro-2-methyl-2-(methylamino)propanoic acid after 60 min. It counts as ADME, organism-based, Bone element. The following applies: in vivo, 1 h. The essentials:
as §2

The species entered for data set [17] is Rattus norvegicus. The experiment in a line: Radioactivity distribution in tumor of tumor-bearing fischer rat after injection of [18F]-fluoro-2-methyl-2-(methylamino)propanoic acid after 60 min. The following applies: in vivo, 1 h.
The species named for data set [18] is Rattus norvegicus. Description: Radioactivity distribution in pancreas of normal fischer rat after injection of [18F]-fluoro-2-methyl-2-(methylamino)propanoic acid after 5 min. It counts as ADME, organism-based. The following applies: in vivo. The essentials: as §1
For data set [19], the species on record is Rattus norvegicus. Description: Radioactivity distribution in spleen of normal fischer rat after injection of [18F]-fluoro-2-methyl-2-(methylamino)propanoic acid after 5 min. It is filed as ADME, organism-based. The following applies: in vivo. The essentials: as §3
Data set [20] is filed under the species Rattus norvegicus. The experiment in a line: Radioactivity distribution in tumor of tumor-bearing fischer rat after injection of [18F]-fluoro-2-methyl-2-(methylamino)propanoic acid after 5 min. The following applies: in vivo.
Data set [21] is filed under the species Rattus norvegicus. The experiment in a line: Radioactivity distribution in testis of normal fischer rat after injection of [18F]-fluoro-2-methyl-2-(methylamino)propanoic acid after 30 min. It is filed as ADME, organism-based. The following applies: in vivo, 0.5 h. The essentials: as §3
Data set [22] is filed under the species Rattus norvegicus. Description: Radioactivity distribution in spleen of normal fischer rat after injection of [18F]-fluoro-2-methyl-2-(methylamino)propanoic acid after 120 min. It counts as ADME, organism-based. The settings on record: in vivo, 2 h. The essentials: as §1
For data set [23], the species on record is Rattus norvegicus. Description: Radioactivity distribution in brain of normal fischer rat after injection of [18F]-fluoro-2-methyl-2-(methylamino)propanoic acid after 120 min. It is filed as ADME, organism-based. The settings on record: in vivo, 2 h. In short, it runs like this: as §2

On to `CNC(C)(C[18F])C(=O)O.Cl` (stereo not drawn), for which the ID/g in the data set filed under Rattus norvegicus [1] is 0.58% and 0.41%; in the data set listed under Rattus norvegicus [2] it was 3.24% and 2.42%; in the data set filed under Rattus norvegicus [3], 1.36% and 1.59%; in the data set listed under Rattus norvegicus [4], 0.03% and < 0.022%; in the data set filed under Rattus norvegicus [5], 0.17% and 0.19%; in the data set filed under Rattus norvegicus [6], 8.12% and 9.33%. Also, the ID/g is 0.72% in the data set listed under Rattus norvegicus [7]; 0.5% in the data set filed under Rattus norvegicus [8]; 0.15% and 0.19% in the data set listed under Rattus norvegicus [9]; 0.2% and 0.25% in the data set filed under Rattus norvegicus [10]; 0.75% in the data set listed under Rattus norvegicus [11]; 0.53% and 0.61% in the data set listed under Rattus norvegicus [12]. For the same compound, the ID/g in the data set listed under Rattus norvegicus [13] was 2.88% and 1.74%; in the data set listed under Rattus norvegicus [14], 0.3%; in the data set listed under Rattus norvegicus [15], 0.61% and 0.69%; in the data set filed under Rattus norvegicus [16], 0.29% and 0.23%; in the data set filed under Rattus norvegicus [17], 2.28%; in the data set filed under Rattus norvegicus [18], 2.73% and 2.95%. For the same compound, the ID/g in the data set filed under Rattus norvegicus [19] was 0.44% and 0.47%; in the data set listed under Rattus norvegicus [20], 1.29%; in the data set listed under Rattus norvegicus [21], 0.11%; in the data set listed under Rattus norvegicus [22], 0.47% and 0.4%; in the data set listed under Rattus norvegicus [23], 0.03% and < 0.02%.
